Activity calls are given as the source filed them. The calls are words filed in the database; no cut-off is given here.
Columns and labels:
[1] = tested on: RAW264.7; experiment: Inhibition of LPS-induced NFkappaB transcriptional activity in mouse RAW264.7 cells assessed as reduction of phosphorylated IkappaB-alpha level at 10 uM after 30 mins by Western blotting analysis relative to control; format: cell-based
Procedure, shortened: (§1)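 Macrophages were exposed to compound for 30 min before LPS stimulation, with proteins extracted 30 min later. Nuclear extracts were prepared in Tris/KCl/NP-40 lysis buffer, then 420 mM NaCl buffer, and the cytosolic fraction was kept for IκB-α. Western blot on PVDF with ECL detection. Tests in triplicate; representative of three separate experiments.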

[2] = tested on: Mus musculus; experiment: Antiinflammatory activity in ICR mouse ear edema model assessed as inhibition of TPA-induced iNOS protein expression in ear tissue at 10 to 20 mg/kg, po administered 30 mins prior to TPA challenge measured after 4 hrs by Western blotting analysis relative to vehicle-treated control; format: functional, organism-based
Procedure, shortened: (§2)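 ICR mice (male, 18−20 g, 5 weeks old) dosed orally 30 min before TPA (1.0 μg in 20 μL acetone) was applied to inner and outer surfaces of the right ear. Killed by cervical dislocation after 4 h. Edema taken as the weight of a 5 mm punch biopsy of the right ear over the left. Ear homogenates were Western blotted for iNOS, COX-2 and IL-1β.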

[3] = tested on: Mus musculus; experiment: Antiinflammatory activity in ICR mouse ear edema model assessed as inhibition of TPA-induced ear edema at 20 mg/kg, po administered 30 mins prior to TPA challenge measured after 4 hrs relative to vehicle-treated control; format: functional; procedure, shortened: as §2
[4] = tested on: RAW264.7; experiment: Inhibition of LPS-induced NFkappaB transcriptional activity in mouse RAW264.7 cells assessed as reduction of phosphorylated IkappaB-alpha level at 20 uM after 30 mins by Western blotting analysis relative to control; format: cell-based; procedure, shortened: as §1
[5] = tested on: RAW264.7; experiment: Antiinflammatory activity in mouse RAW264.7 cells assessed as inhibition LPS-induced TNF-alpha mRNA expression at 40 uM after 4 hrs by RT-PCR analysis relative to control; format: functional
Procedure, shortened: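 RAW 264.7 cells stimulated with LPS (1 μg/mL) with or without compound for 4 h. Total RNA was isolated and cytokine mRNA was analysed by RT-PCR: 94 °C 4 min, then 25−30 cycles of 94/55/72 °C for 30 s each, then 72 °C 5 min. Products were run on 2% agarose and stained with SYBR-Safe. Triplicate, representative of three experiments.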

[6] = molecular target: MAP kinase p38 (Mus musculus) (UniProt P47811+O08911+Q9WUI1+Q9Z1B7); experiment: Inhibition LPS-induced p38 kinase phosphorylation in mouse RAW264.7 cells at 10 to 40 uM administered 30 mins prior to LPS challenge measured after 30 mins by Western blotting analysis; format: cell-based
Procedure, shortened: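 RAW 264.7 cells pretreated with compound for 30 min, then stimulated with LPS for an additional 30 min. Lysates resolved by 6−15% SDS-PAGE and blotted to PVDF. Primary antibodies were applied overnight at 4 °C and secondary antibodies for 2 h at room temperature. Detection by ECL. Tests in triplicate; blots representative of three separate experiments.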

[7] = tested on: RAW264.7; experiment: Inhibition of LPS-induced NFkappaB transcriptional activity in mouse RAW264.7 cells assessed as […] at 20 uM after 30 mins by Western blotting analysis relative to control; format: cell-based; procedure, shortened: as §1
[8] = molecular target: Mitogen-activated protein kinase 1 and 3 (ERK2 and ERK1) (Mus musculus) (UniProt P63085+Q63844); experiment: Inhibition LPS-induced ERK1/2 phosphorylation at Thr202/Tyr204 in mouse RAW264.7 cells at 20 uM administered 30 mins prior to LPS challenge measured after 30 mins by Western blotting analysis; format: cell-based
Sequence of Mitogen-activated protein kinase 1 and 3 (ERK2 and ERK1) (Mus musculus) (P63085 whole entry, looked up): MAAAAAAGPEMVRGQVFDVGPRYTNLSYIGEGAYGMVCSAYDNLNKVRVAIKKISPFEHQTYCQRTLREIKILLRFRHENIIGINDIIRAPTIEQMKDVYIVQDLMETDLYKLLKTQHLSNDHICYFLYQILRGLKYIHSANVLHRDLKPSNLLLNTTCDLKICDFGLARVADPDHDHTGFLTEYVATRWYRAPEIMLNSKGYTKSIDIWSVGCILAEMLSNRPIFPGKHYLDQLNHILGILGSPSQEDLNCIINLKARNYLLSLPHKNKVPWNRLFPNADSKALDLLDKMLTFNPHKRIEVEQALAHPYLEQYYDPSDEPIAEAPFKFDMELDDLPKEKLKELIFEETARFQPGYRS
Sequence of Mitogen-activated protein kinase 1 and 3 (ERK2 and ERK1) (Mus musculus) (Q63844 whole entry, looked up): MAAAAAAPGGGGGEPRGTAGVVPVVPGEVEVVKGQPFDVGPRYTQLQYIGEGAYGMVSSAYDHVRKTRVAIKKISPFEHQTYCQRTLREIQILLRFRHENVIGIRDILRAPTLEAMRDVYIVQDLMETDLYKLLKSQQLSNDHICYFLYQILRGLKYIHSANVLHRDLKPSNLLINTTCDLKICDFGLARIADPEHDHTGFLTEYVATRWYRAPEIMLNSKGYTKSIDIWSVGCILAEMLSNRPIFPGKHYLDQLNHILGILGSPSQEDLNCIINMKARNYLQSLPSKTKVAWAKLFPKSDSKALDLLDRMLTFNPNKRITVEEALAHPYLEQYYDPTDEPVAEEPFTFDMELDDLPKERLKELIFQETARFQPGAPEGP
Procedure, shortened: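 RAW 264.7 cells pretreated with compound for 30 min, then stimulated with LPS for 30 min. Protein extracts were Western blotted for phosphorylated ERK and JNK (SDS-PAGE, PVDF, ECL detection).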

[9] = tested on: RAW264.7; experiment: Antiinflammatory activity in mouse RAW264.7 cells assessed as inhibition of LPS-induced COX2 mRNA expression at 10 uM after 5 hrs by RT-PCR analysis relative to control; format: functional
Procedure, shortened: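 RAW 264.7 cells exposed to 1 μg/mL LPS with or without compound for 5 h. Total RNA was analysed by RT-PCR: 25−30 cycles with annealing at 55 °C. Products were separated on 2% agarose gel with SYBR-Safe staining. Experiments in triplicate.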

[10] = tested on: RAW264.7; experiment: Antiinflammatory activity in mouse RAW264.7 cells assessed as inhibition LPS-induced miR-155 mRNA expression after 8 hrs by RT-PCR analysis; format: functional, cell-based
Procedure, shortened: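 LPS-stimulated RAW 264.7 cells, with or without compound, for 8 h. miR-155 measured by TaqMan qRT-PCR on 10 ng RNA, with stem-loop primer RT at 16 °C 30 min, 42 °C 30 min, 85 °C 5 min. Expression given as a ratio to β-actin. Mean ± SD of triplicates.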

[11] = tested on: RAW264.7; experiment: Antiinflammatory activity in mouse RAW264.7 cells assessed as inhibition LPS-induced IL-1beta protein expression at 10 uM after 4 hrs by Western blotting analysis; format: functional
Procedure, shortened: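 RAW 264.7 cells stimulated with LPS (1 μg/mL) with or without compound for 4 h. Lysates were resolved by 6−15% SDS-PAGE and blotted to PVDF. Blocked in 5% milk/PBST, primary antibody overnight at 4 °C, secondary antibody 2 h, detected by ECL. Triplicate, representative of three experiments.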

In the case of C=C1C(=O)O[C@@H]2[C@@H]3[C@@]4(C=C[C@@]3(C)[C@]3(C4)C(=O)O[C@@H]4[C@H]5C(C)=CC[C@H]5[C@](C)(O)C[C@H](OC(C)=O)[C@H]43)[C@](C)(O)CC[C@@H]12, the inhibition [1] is reported as “Active”, the inhibition [2] is reported as “Active” and the inhibition in vivo at 20 mg/kg [3] is reported as 56%. For the same compound, the fold change (FC) [4] was 0.55, the “fold change (FC)” value [5] was 0.1 and the inhibition [6] was “inactive”. The fold change (FC) [7] was 1.85, the fold change (FC) [8] was 0.79 and the “fold change (FC)” value [9] was 0.63. The inhibition [10] was “Active” and the “fold change (FC)” value [11] was 0.73.

Source: ChEMBL document CHEMBL3259611, “Suppression of inflammatory responses by handelin, a guaianolide dimer from Chrysanthemum boreale, via downregulation of NF-κB signaling and pro-inflammatory cytokine production” (J Nat Prod, 2014)
